Results from ChEMBL document CHEMBL3351454, “Design, synthesis, antimicrobial evaluation and molecular docking studies of some new thiophene, pyrazole and pyridone derivatives bearing sulfisoxazole moiety” (2014).
≈ marks a conversion by molar mass, not a printed value. Calls of active or inactive are those of the source. The rule behind the calls is not given here.

Key:
Format in all cases: functional
[1] = tested on: Syncephalastrum racemosum; assay: Antifungal activity against Syncephalastrum racemosum RCMB 05922 assessed as inhibition zone at 5 mg/ml after 48 hrs; conditions: RCMB 05922, 48 h, read-out: IZ
Klebsiella pneumoniae [2] = assay: Antimicrobial activity against Klebsiella pneumoniae RCMB 010093 assessed as absence of turbidity after 24 hrs; conditions: RCMB 010093, 24 h
Procedure, shortened: (§1)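 Broth microdilution in Müller–Hinton broth. DMF stocks at 1000 µg/mL were diluted in broth to give twofold serial dilutions over 500–0.007 µg/mL. Bacterial inoculum was about 10^6 CFU/mL in 96-well plates, sealed and incubated at 37 °C for 24 h in a humid chamber. MIC was taken as the lowest concentration with no visible turbidity. DMF and uninoculated-medium controls were included. Only compounds giving zones >10 mm were tested.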

[3] = tested on: Staphylococcus epidermidis; assay: Antimicrobial activity against Staphylococcus epidermidis RCMB 010024 assessed as absence of turbidity after 24 hrs; conditions: RCMB 010024, 24 h; procedure, shortened: as §1
Geotrichum candidum [4] = assay: Antifungal activity against Geotrichum candidum RCMB 05097 assessed as inhibition zone at 5 mg/ml after 48 hrs; conditions: RCMB 05097, 48 h, read-out: IZ
Procedure, shortened: (§2)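 Disk diffusion on nutrient agar seeded with 10^4 CFU/mL fungus. Sterile filter-paper disks carried 100 µL of a 5 mg/mL DMF solution, and DMF alone served as control. Plates were incubated at 25 °C for 48 h. Mean inhibition zone in mm ± SD was read beyond the 6 mm diameter, in triplicate.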

Aspergillus fumigatus [5] = assay: Antifungal activity against Aspergillus fumigatus RCMB 02568 assessed as absence of turbidity after 48 hrs; conditions: RCMB 02568, 48 h
Procedure, shortened: as §1, with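 “Sabouraud liquid medium.” for “Müller–Hinton broth.”, “Fungal” for “Bacterial”, “10^4” for “10^6”, “25” for “37”, “48” for “24”, “included.” for “included. Only compounds giving zones >10 mm were tested.”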

Proteus vulgaris [6] = assay: Antimicrobial activity against Proteus vulgaris RCMB 010085 assessed as inhibition zone at 5 mg/ml after 24 hrs; conditions: for zone of inhibition at 5000 µg/mL: RCMB 010085, 24 h, read-out: IZ
Procedure, shortened: (§3)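 Agar diffusion on nutrient agar seeded with 10^6 CFU/mL bacteria. Filter-paper disks were loaded with 100 µL of a 5 mg/mL compound solution in DMF, with a DMF-only control. Incubation was 37 °C for 24 h. Inhibition zone in mm (mean ± SD, triplicate plates) was measured beyond the 6 mm diameter.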

Escherichia coli [7] = assay: Antimicrobial activity against Escherichia coli RCMB 010052 assessed as absence of turbidity after 24 hrs; conditions: RCMB 010052, 24 h; procedure, shortened: as §1
Klebsiella pneumoniae [8] = assay: Antimicrobial activity against Klebsiella pneumoniae RCMB 010093 assessed as inhibition zone at 5 mg/ml after 24 hrs; conditions: RCMB 010093, 24 h, read-out: IZ; procedure, shortened: as §3
Streptococcus pneumoniae [9] = assay: Antimicrobial activity against Streptococcus pneumoniae RCMB 010010 assessed as inhibition zone at 5 mg/ml after 24 hrs; conditions: RCMB 010010, 24 h, read-out: IZ; procedure, shortened: as §3
[10] = tested on: Syncephalastrum racemosum; assay: Antifungal activity against Syncephalastrum racemosum RCMB 05922 assessed as absence of turbidity after 48 hrs; conditions: RCMB 05922, 48 h
Aspergillus fumigatus [11] = assay: Antifungal activity against Aspergillus fumigatus RCMB 02568 assessed as inhibition zone at 5 mg/ml after 48 hrs; conditions: RCMB 02568, 48 h, read-out: IZ; procedure, shortened: as §2
Bacillus subtilis [12] = assay: Antimicrobial activity against Bacillis subtilis RCMB 010067 assessed as inhibition zone at 5 mg/ml after 24 hrs; conditions: RCMB 010067, 24 h, read-out: IZ; procedure, shortened: as §3
Proteus vulgaris [13] = assay: Antimicrobial activity against Proteus vulgaris RCMB 010085 assessed as absence of turbidity after 24 hrs; procedure, shortened: as §1
Geotrichum candidum [14] = assay: Antifungal activity against Geotrichum candidum RCMB 05097 assessed as absence of turbidity after 48 hrs; conditions: RCMB 05097, 48 h
Procedure, shortened: as §1, with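 “Sabouraud liquid medium.” for “Müller–Hinton broth.”, “Fungal” for “Bacterial”, “10^4” for “10^6”, “25” for “37”, “48” for “24”, “included.” for “included. Only compounds giving zones >10 mm were tested.”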

Bacillus subtilis [15] = assay: Antimicrobial activity against Bacillis subtilis RCMB 010067 assessed as absence of turbidity after 24 hrs; conditions: RCMB 010067, 24 h; procedure, shortened: as §1
[16] = tested on: Staphylococcus epidermidis; assay: Antimicrobial activity against Staphylococcus epidermidis RCMB 010024 assessed as inhibition zone at 5 mg/ml after 24 hrs; conditions: RCMB 010024, 24 h, read-out: IZ; procedure, shortened: as §3
Streptococcus pneumoniae [17] = assay: Antimicrobial activity against Streptococcus pneumoniae RCMB 010010 assessed as absence of turbidity after 24 hrs; conditions: RCMB 010010, 24 h; procedure, shortened: as §1
Escherichia coli [18] = assay: Antimicrobial activity against Escherichia coli RCMB 010052 assessed as inhibition zone at 5 mg/ml after 24 hrs; conditions: RCMB 010052, 24 h, read-out: IZ; procedure, shortened: as §3

| SMILES | zone of inhibition at 5000 µg/mL [1] | MIC (Klebsiella pneumoniae [2]) | MIC [3] | zone of inhibition at 5000 µg/mL (Geotrichum candidum [4]) | MIC (Aspergillus fumigatus [5]) | zone of inhibition at 5000 µg/mL (Proteus vulgaris [6]) | MIC (Escherichia coli [7]) | zone of inhibition at 5000 µg/mL (Klebsiella pneumoniae [8]) | zone of inhibition at 5000 µg/mL (Streptococcus pneumoniae [9]) | MIC [10] | zone of inhibition at 5000 µg/mL (Aspergillus fumigatus [11]) | zone of inhibition at 5000 µg/mL (Bacillus subtilis [12]) | MIC (Proteus vulgaris [13]; RCMB 010085, 24 h) | MIC (Geotrichum candidum [14]) | MIC (Bacillus subtilis [15]) | zone of inhibition at 5000 µg/mL [16] | MIC (Streptococcus pneumoniae [17]) | zone of inhibition at 5000 µg/mL (Escherichia coli [18]) | Activity (Proteus vulgaris [6]) | MIC (Proteus vulgaris [13]) |
| --- | --- | --- | --- | --- | --- | --- | --- | --- | --- | --- | --- | --- | --- | --- | --- | --- | --- | --- | --- | --- |
| CNc1sc(C(C)=O)c(N)c1C(=O)Nc1ccc(S(=O)(=O)Nc2onc(C)c2C)cc1 | 14.1 mm | 15.6 µg/mL (≈ 33.7 µM) | 7.81 µg/mL (≈ 16.8 µM) | 16.4 mm | 62.5 µg/mL (≈ 135 µM) | 18.2 mm | 15.6 µg/mL (≈ 33.7 µM) | 16.9 mm | 16.6 mm | 62.5 µg/mL (≈ 135 µM) | 15.8 mm | 19.1 mm | 3.9 µg/mL (≈ 8.41 µM) | 31.2 µg/mL (≈ 67.4 µM) | 3.9 µg/mL (≈ 8.41 µM) | 18.7 mm | 16.6 µg/mL (≈ 35.9 µM) | 17.1 mm |  |  |
| Cc1noc(NS(=O)(=O)c2ccc(NC(=O)c3cn[nH]c3N)cc2)c1C | 17.2 mm | 125 µg/mL (≈ 332 µM) | 31.2 µg/mL (≈ 83 µM) | 18.9 mm | 7.81 µg/mL (≈ 20.7 µM) | 11 mm | 125 µg/mL (≈ 332 µM) | 14.6 mm | 17.8 mm | 15.6 µg/mL (≈ 41.5 µM) | 18.6 mm | 18 mm | 500 µg/mL (≈ 1330 µM) | 7.81 µg/mL (≈ 20.7 µM) | 7.81 µg/mL (≈ 20.7 µM) | 16.1 mm | 7.81 µg/mL (≈ 20.7 µM) | 13 mm |  |  |
| CCOc1ccc(-n2nc(C(=O)Nc3ccc(S(=O)(=O)Nc4onc(C)c4C)cc3)c(N)c2C#N)cc1 | 24.6 mm | 0.06 µg/mL (≈ 0.115 µM) | 3.9 µg/mL (≈ 7.48 µM) | 21.9 mm | 0.24 µg/mL (≈ 0.46 µM) | 18.2 mm | 31.2 µg/mL (≈ 59.9 µM) | 25.1 mm | 20 mm | 0.06 µg/mL (≈ 0.115 µM) | 23 mm | 19.6 mm | 7.81 µg/mL (≈ 15 µM) | 0.49 µg/mL (≈ 0.939 µM) | 1.95 µg/mL (≈ 3.74 µM) | 18.9 mm | 1.95 µg/mL (≈ 3.74 µM) | 16.4 mm |  |  |
| Cc1noc(NS(=O)(=O)c2ccc(NC(=O)/C(C#N)=C/c3cccnc3)cc2)c1C | 18.7 mm | 0.12 µg/mL (≈ 0.283 µM) | 0.49 µg/mL (≈ 1.16 µM) | 25.6 mm | 0.49 µg/mL (≈ 1.16 µM) | 19.3 mm | 0.12 µg/mL (≈ 0.283 µM) | 24.2 mm | 24.6 mm | 3.9 µg/mL (≈ 9.21 µM) | 23.4 mm | 26.2 mm | 3.9 µg/mL (≈ 9.21 µM) | 0.03 µg/mL (≈ 0.0708 µM) | 0.03 µg/mL (≈ 0.0708 µM) | 22.3 mm | 0.06 µg/mL (≈ 0.142 µM) | 23.7 mm |  |  |
| C=CCNc1sc(C(C)=O)c(N)c1C(=O)Nc1ccc(S(=O)(=O)Nc2onc(C)c2C)cc1 | 21.1 mm | 3.9 µg/mL (≈ 7.97 µM) | 3.9 µg/mL (≈ 7.97 µM) | 21.9 mm | 0.98 µg/mL (≈ 2 µM) |  | 7.81 µg/mL (≈ 16 µM) | 18.9 mm | 20.6 mm | 0.98 µg/mL (≈ 2 µM) | 20.6 mm | 23.7 mm |  | 0.49 µg/mL (≈ 1 µM) | 0.12 µg/mL (≈ 0.245 µM) | 19.3 mm | 0.98 µg/mL (≈ 2 µM) | 18.3 mm | inactive | inactive |
